Test system: Fibroblast
Test: Multiplex assay against human fibroblast
Assay type: toxicity, cell-based
Method in brief: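 On a CQ1 microscope at 37°C and 5% CO2, live cells were imaged after compound addition. They had been stained at seeding with Hoechst33342, BioTracker Green Microtubule Cytoskeleton Dye, MitoTracker Red and Annexin V Alexa Fluor 680. CellPathfinder machine-learning gating assigned cells to Hoechst high-intensity objects or normal cells, normal cells to healthy, pyknosed or fragmented nuclei, and pyknosed cells to mitotic or apoptotic. Tubulin, mitochondrial-mass and membrane-permeability phenotypes are per cents of healthy-nucleus cells.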

[1] = 12 h, 1 µM, compound concentration 1 uM, replicate 1
[2] = 12 h, 1 µM, compound concentration 1 uM, replicate 2
[3] = 12 h, 10 µM, compound concentration 10 uM, replicate 1
[4] = 12 h, 10 µM, compound concentration 10 uM, replicate 2
[5] = 24 h, 1 µM, compound concentration 1 uM, replicate 1
[6] = 24 h, 1 µM, compound concentration 1 uM, replicate 2
[7] = 24 h, 10 µM, compound concentration 10 uM, replicate 1
[8] = 24 h, 10 µM, compound concentration 10 uM, replicate 2
[9] = 48 h, 1 µM, compound concentration 1 uM, replicate 1
[10] = 48 h, 1 µM, compound concentration 1 uM, replicate 2
[11] = 48 h, 10 µM, compound concentration 10 uM, replicate 1
[12] = 48 h, 10 µM, compound concentration 10 uM, replicate 2

CC[C@H]1OC(=O)[C@H](C)[C@@H](O[C@H]2C[C@@](C)(OC)[C@@H](O)[C@H](C)O2)[C@H](C)[C@@H](O[C@@H]2O[C@H](C)C[C@H](N(C)C)[C@H]2O)[C@@]2(C)CC(C)=C(O2)[C@H](C)[C@@H](O)[C@]1(C)O
Population Apoptotic (%) [1]: 37%
Population Fragmented Nuclei (%) [1]: 13%
Population Healthy Nuclei (%) [1]: 72%
Population Hoechst High Intensity Objects (%) [1]: 2%
Population Membrane Permeable-Phenotype (%) [1]: 0%
Population Mitochondria Different-Phenotype (%) [1]: 8%
Population Mitotic Cells (%) [1]: 62%
Population Normal (%) [1]: 97%
Population Pyknosed Nuclei (%) [1]: 13%
Population Tubulin-Different-Phenotype (%) [1]: 40%
Total Cell Count [1]: 176
Population Apoptotic (%) [2]: 46%
Population Fragmented Nuclei (%) [2]: 23%
Population Healthy Nuclei (%) [2]: 57%
Population Hoechst High Intensity Objects (%) [2]: 3%
Population Membrane Permeable-Phenotype (%) [2]: 9%
Population Mitochondria Different-Phenotype (%) [2]: 6%
Population Mitotic Cells (%) [2]: 53%
Population Normal (%) [2]: 96%
Population Pyknosed Nuclei (%) [2]: 18%
Population Tubulin-Different-Phenotype (%) [2]: 53%
Total Cell Count [2]: 170
Population Apoptotic (%) [3]: 48%
Population Fragmented Nuclei (%) [3]: 24%
Population Healthy Nuclei (%) [3]: 63%
Population Hoechst High Intensity Objects (%) [3]: 3%
Population Membrane Permeable-Phenotype (%) [3]: 0%
Population Mitochondria Different-Phenotype (%) [3]: 25%
Population Mitotic Cells (%) [3]: 52%
Population Normal (%) [3]: 96%
Population Pyknosed Nuclei (%) [3]: 12%
Population Tubulin-Different-Phenotype (%) [3]: 86%
Total Cell Count [3]: 205
Population Apoptotic (%) [4]: 40%
Population Fragmented Nuclei (%) [4]: 41%
Population Healthy Nuclei (%) [4]: 33%
Population Hoechst High Intensity Objects (%) [4]: 4%
Population Membrane Permeable-Phenotype (%) [4]: 14%
Population Mitochondria Different-Phenotype (%) [4]: 11%
Population Mitotic Cells (%) [4]: 59%
Population Normal (%) [4]: 95%
Population Pyknosed Nuclei (%) [4]: 25%
Population Tubulin-Different-Phenotype (%) [4]: 73%
Total Cell Count [4]: 133
Population Apoptotic (%) [5]: 52%
Population Fragmented Nuclei (%) [5]: 18%
Population Healthy Nuclei (%) [5]: 69%
Population Hoechst High Intensity Objects (%) [5]: 4%
Population Membrane Permeable-Phenotype (%) [5]: 0%
Population Mitochondria Different-Phenotype (%) [5]: 7%
Population Mitotic Cells (%) [5]: 47%
Population Normal (%) [5]: 95%
Population Pyknosed Nuclei (%) [5]: 12%
Population Tubulin-Different-Phenotype (%) [5]: 45%
Total Cell Count [5]: 173
Population Apoptotic (%) [6]: 46%
Population Fragmented Nuclei (%) [6]: 29%
Population Healthy Nuclei (%) [6]: 52%
Population Hoechst High Intensity Objects (%) [6]: 3%
Population Membrane Permeable-Phenotype (%) [6]: 7%
Population Mitochondria Different-Phenotype (%) [6]: 5%
Population Mitotic Cells (%) [6]: 53%
Population Normal (%) [6]: 96%
Population Pyknosed Nuclei (%) [6]: 17%
Population Tubulin-Different-Phenotype (%) [6]: 36%
Total Cell Count [6]: 176
Population Apoptotic (%) [7]: 52%
Population Fragmented Nuclei (%) [7]: 22%
Population Healthy Nuclei (%) [7]: 69%
Population Hoechst High Intensity Objects (%) [7]: 2%
Population Membrane Permeable-Phenotype (%) [7]: 0%
Population Mitochondria Different-Phenotype (%) [7]: 37%
Population Mitotic Cells (%) [7]: 47%
Population Normal (%) [7]: 97%
Population Pyknosed Nuclei (%) [7]: 8%
Population Tubulin-Different-Phenotype (%) [7]: 89%
Total Cell Count [7]: 199
Population Apoptotic (%) [8]: 46%
Population Fragmented Nuclei (%) [8]: 40%
Population Healthy Nuclei (%) [8]: 39%
Population Hoechst High Intensity Objects (%) [8]: 1%
Population Membrane Permeable-Phenotype (%) [8]: 8%
Population Mitochondria Different-Phenotype (%) [8]: 12%
Population Mitotic Cells (%) [8]: 53%
Population Normal (%) [8]: 98%
Population Pyknosed Nuclei (%) [8]: 20%
Population Tubulin-Different-Phenotype (%) [8]: 81%
Total Cell Count [8]: 127
Population Apoptotic (%) [9]: 55%
Population Fragmented Nuclei (%) [9]: 17%
Population Healthy Nuclei (%) [9]: 71%
Population Hoechst High Intensity Objects (%) [9]: 3%
Population Membrane Permeable-Phenotype (%) [9]: 0%
Population Mitochondria Different-Phenotype (%) [9]: 9%
Population Mitotic Cells (%) [9]: 44%
Population Normal (%) [9]: 96%
Population Pyknosed Nuclei (%) [9]: 11%
Population Tubulin-Different-Phenotype (%) [9]: 57%
Total Cell Count [9]: 168
Population Apoptotic (%) [10]: 56%
Population Fragmented Nuclei (%) [10]: 32%
Population Healthy Nuclei (%) [10]: 54%
Population Hoechst High Intensity Objects (%) [10]: 2%
Population Membrane Permeable-Phenotype (%) [10]: 7%
Population Mitochondria Different-Phenotype (%) [10]: 5%
Population Mitotic Cells (%) [10]: 43%
Population Normal (%) [10]: 97%
Population Pyknosed Nuclei (%) [10]: 13%
Population Tubulin-Different-Phenotype (%) [10]: 56%
Total Cell Count [10]: 173
Population Apoptotic (%) [11]: 84%
Population Fragmented Nuclei (%) [11]: 24%
Population Healthy Nuclei (%) [11]: 68%
Population Hoechst High Intensity Objects (%) [11]: 8%
Population Membrane Permeable-Phenotype (%) [11]: 0%
Population Mitochondria Different-Phenotype (%) [11]: 40%
Population Mitotic Cells (%) [11]: 15%
Population Normal (%) [11]: 91%
Population Pyknosed Nuclei (%) [11]: 6%
Population Tubulin-Different-Phenotype (%) [11]: 91%
Total Cell Count [11]: 216
Population Apoptotic (%) [12]: 58%
Population Fragmented Nuclei (%) [12]: 43%
Population Healthy Nuclei (%) [12]: 47%
Population Hoechst High Intensity Objects (%) [12]: 7%
Population Membrane Permeable-Phenotype (%) [12]: 6%
Population Mitochondria Different-Phenotype (%) [12]: 8%
Population Mitotic Cells (%) [12]: 41%
Population Normal (%) [12]: 92%
Population Pyknosed Nuclei (%) [12]: 9%
Population Tubulin-Different-Phenotype (%) [12]: 78%
Total Cell Count [12]: 139

Cc1ccc(C(C)(O)c2nc3ccccc3s2)c(C)c1 (configuration not stated)
Population Apoptotic (%) [1]: 50%
Population Fragmented Nuclei (%) [1]: 8%
Population Healthy Nuclei (%) [1]: 78%
Population Hoechst High Intensity Objects (%) [1]: 0%
Population Membrane Permeable-Phenotype (%) [1]: 0%
Population Mitochondria Different-Phenotype (%) [1]: 5%
Population Mitotic Cells (%) [1]: 50%
Population Normal (%) [1]: 99%
Population Pyknosed Nuclei (%) [1]: 12%
Population Tubulin-Different-Phenotype (%) [1]: 29%
Total Cell Count [1]: 125
Population Apoptotic (%) [2]: 44%
Population Fragmented Nuclei (%) [2]: 22%
Population Healthy Nuclei (%) [2]: 48%
Population Hoechst High Intensity Objects (%) [2]: 5%
Population Membrane Permeable-Phenotype (%) [2]: 3%
Population Mitochondria Different-Phenotype (%) [2]: 6%
Population Mitotic Cells (%) [2]: 56%
Population Normal (%) [2]: 95%
Population Pyknosed Nuclei (%) [2]: 29%
Population Tubulin-Different-Phenotype (%) [2]: 36%
Total Cell Count [2]: 180
Population Apoptotic (%) [3]: 44%
Population Fragmented Nuclei (%) [3]: 11%
Population Healthy Nuclei (%) [3]: 72%
Population Hoechst High Intensity Objects (%) [3]: 1%
Population Membrane Permeable-Phenotype (%) [3]: 0%
Population Mitochondria Different-Phenotype (%) [3]: 5%
Population Mitotic Cells (%) [3]: 56%
Population Normal (%) [3]: 98%
Population Pyknosed Nuclei (%) [3]: 16%
Population Tubulin-Different-Phenotype (%) [3]: 24%
Total Cell Count [3]: 153
Population Apoptotic (%) [4]: 22%
Population Fragmented Nuclei (%) [4]: 31%
Population Healthy Nuclei (%) [4]: 43%
Population Hoechst High Intensity Objects (%) [4]: 7%
Population Membrane Permeable-Phenotype (%) [4]: 15%
Population Mitochondria Different-Phenotype (%) [4]: 6%
Population Mitotic Cells (%) [4]: 77%
Population Normal (%) [4]: 92%
Population Pyknosed Nuclei (%) [4]: 25%
Population Tubulin-Different-Phenotype (%) [4]: 60%
Total Cell Count [4]: 149
Population Apoptotic (%) [5]: 31%
Population Fragmented Nuclei (%) [5]: 13%
Population Healthy Nuclei (%) [5]: 73%
Population Hoechst High Intensity Objects (%) [5]: 0%
Population Membrane Permeable-Phenotype (%) [5]: 2%
Population Mitochondria Different-Phenotype (%) [5]: 7%
Population Mitotic Cells (%) [5]: 68%
Population Normal (%) [5]: 99%
Population Pyknosed Nuclei (%) [5]: 13%
Population Tubulin-Different-Phenotype (%) [5]: 22%
Total Cell Count [5]: 139
Population Apoptotic (%) [6]: 47%
Population Fragmented Nuclei (%) [6]: 25%
Population Healthy Nuclei (%) [6]: 54%
Population Hoechst High Intensity Objects (%) [6]: 5%
Population Membrane Permeable-Phenotype (%) [6]: 11%
Population Mitochondria Different-Phenotype (%) [6]: 5%
Population Mitotic Cells (%) [6]: 52%
Population Normal (%) [6]: 94%
Population Pyknosed Nuclei (%) [6]: 20%
Population Tubulin-Different-Phenotype (%) [6]: 43%
Total Cell Count [6]: 173
Population Apoptotic (%) [7]: 55%
Population Fragmented Nuclei (%) [7]: 13%
Population Healthy Nuclei (%) [7]: 74%
Population Hoechst High Intensity Objects (%) [7]: 4%
Population Membrane Permeable-Phenotype (%) [7]: 3%
Population Mitochondria Different-Phenotype (%) [7]: 6%
Population Mitotic Cells (%) [7]: 44%
Population Normal (%) [7]: 95%
Population Pyknosed Nuclei (%) [7]: 12%
Population Tubulin-Different-Phenotype (%) [7]: 24%
Total Cell Count [7]: 152
Population Apoptotic (%) [8]: 38%
Population Fragmented Nuclei (%) [8]: 27%
Population Healthy Nuclei (%) [8]: 46%
Population Hoechst High Intensity Objects (%) [8]: 6%
Population Membrane Permeable-Phenotype (%) [8]: 12%
Population Mitochondria Different-Phenotype (%) [8]: 9%
Population Mitotic Cells (%) [8]: 61%
Population Normal (%) [8]: 93%
Population Pyknosed Nuclei (%) [8]: 25%
Population Tubulin-Different-Phenotype (%) [8]: 61%
Total Cell Count [8]: 143
Population Apoptotic (%) [9]: 33%
Population Fragmented Nuclei (%) [9]: 16%
Population Healthy Nuclei (%) [9]: 73%
Population Hoechst High Intensity Objects (%) [9]: 4%
Population Membrane Permeable-Phenotype (%) [9]: 0%
Population Mitochondria Different-Phenotype (%) [9]: 3%
Population Mitotic Cells (%) [9]: 66%
Population Normal (%) [9]: 95%
Population Pyknosed Nuclei (%) [9]: 9%
Population Tubulin-Different-Phenotype (%) [9]: 16%
Total Cell Count [9]: 129
Population Apoptotic (%) [10]: 50%
Population Fragmented Nuclei (%) [10]: 28%
Population Healthy Nuclei (%) [10]: 57%
Population Hoechst High Intensity Objects (%) [10]: 3%
Population Membrane Permeable-Phenotype (%) [10]: 5%
Population Mitochondria Different-Phenotype (%) [10]: 6%
Population Mitotic Cells (%) [10]: 50%
Population Normal (%) [10]: 96%
Population Pyknosed Nuclei (%) [10]: 14%
Population Tubulin-Different-Phenotype (%) [10]: 39%
Total Cell Count [10]: 174
Population Apoptotic (%) [11]: 53%
Population Fragmented Nuclei (%) [11]: 22%
Population Healthy Nuclei (%) [11]: 68%
Population Hoechst High Intensity Objects (%) [11]: 7%
Population Membrane Permeable-Phenotype (%) [11]: 2%
Population Mitochondria Different-Phenotype (%) [11]: 6%
Population Mitotic Cells (%) [11]: 46%
Population Normal (%) [11]: 92%
Population Pyknosed Nuclei (%) [11]: 9%
Population Tubulin-Different-Phenotype (%) [11]: 27%
Total Cell Count [11]: 156
Population Apoptotic (%) [12]: 43%
Population Fragmented Nuclei (%) [12]: 34%
Population Healthy Nuclei (%) [12]: 53%
Population Membrane Permeable-Phenotype (%) [12]: 7%
Population Mitochondria Different-Phenotype (%) [12]: 7%
Population Mitotic Cells (%) [12]: 56%
Population Pyknosed Nuclei (%) [12]: 12%
Population Tubulin-Different-Phenotype (%) [12]: 64%
Total Cell Count [12]: 143

— ChEMBL document CHEMBL5058577, “EUbOPEN Chemogenomics Library 2 (Multiplex)” (2022)
